Assay results as given in ChEMBL document CHEMBL3352284, “Synthesis of 7-halogenated isatin sulfonamides: nonradioactive counterparts of caspase-3/-7 inhibitor-based potential radiopharmaceuticals for molecular imaging of apoptosis” (J Med Chem, 2014).
pIC50: −log10 of the molar value.

How the values were obtained:
[1] = biological target: T1, Caspase-3 (Homo sapiens, UniProt P42574); assay: Inhibition of human recombinant caspase 3 using Ac-DEVD-AMC substrate assessed as accumulation of cleaved fluorogenic product
T1 sequence (P42574 whole entry): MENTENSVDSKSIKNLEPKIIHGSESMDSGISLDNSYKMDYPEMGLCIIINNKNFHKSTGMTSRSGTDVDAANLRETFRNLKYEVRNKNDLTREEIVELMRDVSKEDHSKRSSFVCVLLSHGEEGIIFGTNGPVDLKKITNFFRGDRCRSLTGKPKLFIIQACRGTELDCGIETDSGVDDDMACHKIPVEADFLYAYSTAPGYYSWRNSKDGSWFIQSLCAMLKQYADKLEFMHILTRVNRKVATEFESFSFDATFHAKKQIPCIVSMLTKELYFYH
How it was run: (§1)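 Inhibitor in DMSO (1−5%) at final 500 μM down to 5 pM in tenfold steps, preincubated 10 min. Peptide-AMC substrate then added (final 10 μM) and reacted 10 min at 37 °C. Released AMC read by fluorescence, excitation 360 nm, emission 460 nm.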

[2] = biological target: T2, Caspase-7 (Homo sapiens, UniProt P55210); assay: Inhibition of human recombinant caspase 7 using Ac-DEVD-AMC substrate assessed as accumulation of cleaved fluorogenic product; how it was run: as §1
T2 sequence (P55210 whole entry): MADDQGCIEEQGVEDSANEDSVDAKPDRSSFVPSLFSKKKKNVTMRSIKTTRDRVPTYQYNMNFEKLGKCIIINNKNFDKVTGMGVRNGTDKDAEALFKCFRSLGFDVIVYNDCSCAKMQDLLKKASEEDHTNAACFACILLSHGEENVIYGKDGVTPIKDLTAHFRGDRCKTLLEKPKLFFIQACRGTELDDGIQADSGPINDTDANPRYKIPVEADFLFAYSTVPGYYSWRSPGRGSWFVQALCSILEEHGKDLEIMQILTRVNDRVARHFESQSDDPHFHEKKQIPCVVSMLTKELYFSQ

[3] = biological target: T3, Caspase-1 (Homo sapiens, UniProt P29466); assay: Inhibition of human recombinant caspase 1 using Ac-YVAD-AMC substrate assessed as accumulation of cleaved fluorogenic product; how it was run: as §1
T3 sequence (P29466 whole entry): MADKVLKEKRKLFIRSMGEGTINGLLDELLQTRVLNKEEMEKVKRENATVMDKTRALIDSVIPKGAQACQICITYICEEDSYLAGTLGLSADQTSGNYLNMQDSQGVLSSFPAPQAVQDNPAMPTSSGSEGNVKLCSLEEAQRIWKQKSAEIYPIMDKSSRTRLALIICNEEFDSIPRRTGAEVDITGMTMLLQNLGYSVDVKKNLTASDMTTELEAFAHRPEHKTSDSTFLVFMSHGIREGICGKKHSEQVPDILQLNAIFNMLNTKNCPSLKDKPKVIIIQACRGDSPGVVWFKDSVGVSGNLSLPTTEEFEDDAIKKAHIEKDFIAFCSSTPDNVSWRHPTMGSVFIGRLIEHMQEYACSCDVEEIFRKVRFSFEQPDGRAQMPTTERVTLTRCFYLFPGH

[4] = biological target: T4, Caspase-6 (Homo sapiens, UniProt P55212); assay: Inhibition of human recombinant caspase 6 using Ac-VEID-AMC substrate assessed as accumulation of cleaved fluorogenic product; how it was run: as §1
T4 sequence (P55212 whole entry): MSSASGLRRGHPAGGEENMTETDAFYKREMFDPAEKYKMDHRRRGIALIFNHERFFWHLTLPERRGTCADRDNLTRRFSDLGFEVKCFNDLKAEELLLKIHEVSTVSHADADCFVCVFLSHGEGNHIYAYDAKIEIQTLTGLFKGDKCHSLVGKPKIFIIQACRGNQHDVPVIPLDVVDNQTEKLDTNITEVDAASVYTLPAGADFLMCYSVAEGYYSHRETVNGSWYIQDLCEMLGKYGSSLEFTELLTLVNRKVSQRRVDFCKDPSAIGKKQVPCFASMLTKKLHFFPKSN

SMILES | pIC50 [1] | pIC50 [2] | pIC50 [3] | pIC50 [4]
CCN1C(=O)C(=O)c2cc(S(=O)(=O)N3CCC[C@H]3COC)cc(I)c21 | 6.68 | 7.70 | – | –
CCCN1C(=O)C(=O)c2cc(S(=O)(=O)N3CCC[C@H]3COC)cc(I)c21 | 6.91 | 7.37 | – | –
COC[C@@H]1CCCN1S(=O)(=O)c1cc(I)c2c(c1)C(=O)C(=O)N2CCCCF | 7.29 | 7.17 | 3.30 | 3.30
COC[C@@H]1CCCN1S(=O)(=O)c1cc(Br)c2c(c1)C(=O)C(=O)N2C | 6.45 | 6.26 | – | –
CCCCN1C(=O)C(=O)c2cc(S(=O)(=O)N3CCC[C@H]3COC)cc(Br)c21 | 7.33 | 8.48 | – | –
COC[C@@H]1CCCN1S(=O)(=O)c1cc(Br)c2c(c1)C(=O)C(=O)N2CCCF | 7.09 | 7.70 | – | –
COC[C@@H]1CCCN1S(=O)(=O)c1cc(Br)c2c(c1)C(=O)C(=O)N2CCCCO | 8.59 | 7.64 | < 3.30 | < 3.30
CCCCN1C(=O)C(=O)c2cc(S(=O)(=O)N3CCC[C@H]3COC)cc(Cl)c21 | 7.24 | 6.58 | 3.30 | 3.30
COC[C@@H]1CCCN1S(=O)(=O)c1cc(Cl)c2c(c1)C(=O)C(=O)N2CCCCF | 8.32 | 7.25 | 5.59 | 3.30
COC[C@@H]1CCCN1S(=O)(=O)c1ccc2c(c1)C(=O)C(=O)N2 | – | – | < 3.30 | 3.30

More lines, now with the values ahead:

pIC50 [1] | pIC50 [2] | pIC50 [3] | pIC50 [4] | SMILES
< 3.30 | < 3.30 | – | – | COC[C@@H]1CCCN1S(=O)(=O)c1cc(I)c2c(c1)C(=O)C(=O)N2
5.92 | 4.98 | – | – | COC[C@@H]1CCCN1S(=O)(=O)c1cc(I)c2c(c1)C(=O)C(=O)N2C
7.76 | 6.04 | < 3.30 | < 3.30 | CCCCN1C(=O)C(=O)c2cc(S(=O)(=O)N3CCC[C@H]3COC)cc(I)c21
7.70 | – | < 3.30 | 4.55 | COC[C@@H]1CCCN1S(=O)(=O)c1cc(I)c2c(c1)C(=O)C(=O)N2CCCF
7.48 | 6.55 | 3.30 | 3.30 | COC[C@@H]1CCCN1S(=O)(=O)c1cc(I)c2c(c1)C(=O)C(=O)N2CCCCO
< 3.30 | < 3.30 | – | – | COC[C@@H]1CCCN1S(=O)(=O)c1cc(Br)c2c(c1)C(=O)C(=O)N2
6.88 | – | – | – | CCN1C(=O)C(=O)c2cc(S(=O)(=O)N3CCC[C@H]3COC)cc(Br)c21
7.58 | 6.80 | – | – | CCCN1C(=O)C(=O)c2cc(S(=O)(=O)N3CCC[C@H]3COC)cc(Br)c21
7.50 | 8.23 | – | – | COC[C@@H]1CCCN1S(=O)(=O)c1cc(Br)c2c(c1)C(=O)C(=O)N2CCCCF
< 3.30 | < 3.30 | 3.30 | < 3.30 | COC[C@@H]1CCCN1S(=O)(=O)c1cc(Cl)c2c(c1)C(=O)C(=O)N2
< 3.30 | 5.18 | < 3.30 | < 3.30 | COC[C@@H]1CCCN1S(=O)(=O)c1cc(F)c2c(c1)C(=O)C(=O)N2
8.54 | 8.01 | 5.00 | 4.10 | CCCCN1C(=O)C(=O)c2cc(S(=O)(=O)N3CCC[C@H]3COC)cc(F)c21
7.39 | 7.41 | 5.13 | 4.89 | COC[C@@H]1CCCN1S(=O)(=O)c1cc(F)c2c(c1)C(=O)C(=O)N2CCCCF
